Bioassay records as filed in PubChem BioAssay.
Most compounds without a hit are left out; they make up all but 2.3% or so of the library.
TRPC6 activator: activates the mouse TRPC6 cation channel; HEK293-TRPC6 membrane potential dye fluorescence; active compounds read high; B-score at 10 µM; 0.13% of 310,000 active; AID 2550;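 active = B-score of the integrated fluorescence ratio above library mean plus 3 SD, and starting fluorescence ratio within library mean plus 5 SD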;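 note: higher score means more depolarization so channel activation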
Target sequence (Q61143 whole entry, looked up): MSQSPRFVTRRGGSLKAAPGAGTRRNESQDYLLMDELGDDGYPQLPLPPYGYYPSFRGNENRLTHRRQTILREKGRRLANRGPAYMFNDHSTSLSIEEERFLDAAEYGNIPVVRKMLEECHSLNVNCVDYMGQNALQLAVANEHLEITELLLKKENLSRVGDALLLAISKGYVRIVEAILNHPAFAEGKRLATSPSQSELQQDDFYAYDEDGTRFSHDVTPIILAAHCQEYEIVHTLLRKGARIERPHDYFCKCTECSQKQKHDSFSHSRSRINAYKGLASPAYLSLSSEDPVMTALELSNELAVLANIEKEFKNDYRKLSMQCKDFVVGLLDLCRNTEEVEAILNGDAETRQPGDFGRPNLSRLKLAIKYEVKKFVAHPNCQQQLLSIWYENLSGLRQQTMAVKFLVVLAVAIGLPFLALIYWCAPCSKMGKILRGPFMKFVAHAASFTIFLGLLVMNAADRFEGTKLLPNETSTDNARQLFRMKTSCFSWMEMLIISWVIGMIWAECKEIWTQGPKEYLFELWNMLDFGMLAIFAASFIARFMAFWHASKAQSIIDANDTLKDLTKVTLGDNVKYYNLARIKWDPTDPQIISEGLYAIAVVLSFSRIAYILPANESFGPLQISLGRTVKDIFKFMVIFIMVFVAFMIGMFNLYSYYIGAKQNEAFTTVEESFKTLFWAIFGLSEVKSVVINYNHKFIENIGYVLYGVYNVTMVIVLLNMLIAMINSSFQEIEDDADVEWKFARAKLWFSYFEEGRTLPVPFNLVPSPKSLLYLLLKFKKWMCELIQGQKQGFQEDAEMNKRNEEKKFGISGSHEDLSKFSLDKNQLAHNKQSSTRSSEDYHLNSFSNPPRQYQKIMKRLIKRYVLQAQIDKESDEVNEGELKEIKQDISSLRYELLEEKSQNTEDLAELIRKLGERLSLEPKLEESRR
TRPC4 inh: inhibitors of mouse TRPC4 channel; HEK293 TRPC4beta/mu-opioid, DAMGO-evoked Fluo4 calcium flux; active compounds read low; B-score at 10 µM; 0.39% of 300,000 active;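 active = B-score over 3 SD under the library average, no early fluorescence shift, positive overall ratio signal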
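Assay system: HEK293 cells with stable TRPC4beta plus mu-opioid receptor expression; Probe or stimulus: DAMGO in two steps, submaximal then maximal; Dosing: single-point compound dosing; Measured by: Fluo4 calcium-dye fluorescence, kinetic read; Read-out basis: B score from integrated Fluo4 fluorescence ratio.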
TRPC4 act: activators of mouse TRPC4 channel; Q9QUQ5; HEK293 TRPC4beta/mu-opioid, Fluo4 calcium fluorescence; active compounds read high; B-score at 10 µM; 0.49% of 310,000 active;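 active = B-score above 5 SD of library B-scores, and initial fluorescence ratio not above library mean plus 5 SD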;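 note: positive B-score marks a calcium rise read as TRPC4 activation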
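System – HEK293 cells stably co-expressing mouse TRPC4beta and mu-opioid receptor · Signal – Fluo4 calcium-sensitive dye fluorescence, kinetic, 1 Hz baseline · Benchmarks – buffer (low) and maximal DAMGO (high) · Read-out – B score of integrated fluorescence ratio per well · Incubation – dye loading 45 min room temperature, 110 s kinetic read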
TRPC6 inh: blocks the mouse TRPC6 cation channel. Q61143. HEK293-TRPC6, membrane potential dye, ACh-evoked depolarization; active compounds read low. B-score at 10 µM. 1.1% of 310,000 active;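 active = B-score under library mean minus 3 SD, initial fluorescence not abnormally high, positive integrated signal ratio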;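 note: B-score derived from integrated fluorescence ratio over the kinetic read; more negative B-score means stronger inhibition of depolarization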
TRPC4 PAM: allosteric potentiators of mouse TRPC4 channel | AID 2227 | HEK293 TRPC4beta/mu-opioid, DAMGO EC20, Fluo-4 Ca2+ flux; active compounds read high | 0.42% of 310,000 active | B-score at 10 µM;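 active = B-score of calcium response area above 5 SD of library B-scores, with initial fluorescence ratio within 5 SD of library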
Each line names hits and unclear results; the compound was inactive in the other large screens.

CNCCCOc1cc(C)cc(C)c1C	TRPC4 act 153
CCN1CCN(C2=NC(=O)/C(=C/c3ccc(C)o3)S2)CC1	TRPC4 PAM 14
CC1C(=O)N(Cc2ccccc2F)c2ccccc2N1C(=O)c1c(F)cccc1F (stereo unspecified)	TRPC4 PAM 10
COc1ccc(OC)c(CN2CCN(C(=O)c3cccc(S(=O)(=O)Nc4ccc(C)cc4)c3)CC2)c1	none
CCCc1c(O)nc(SCC(=O)N2CCCCC2)[nH]c1=O	none
CC(=O)Oc1c(C)c(OC(C)=O)c2c(c1C(C)=O)OC1CC(=O)C(C(C)=O)=C(O)C21C (stereo unspecified)	none
Cc1cc(C(=O)CN2C(=O)C(=O)N(CC(C)C)C2=O)c(C)n1-c1ccccc1F	TRPC4 PAM 15
CC(=O)Nc1ccc(S(=O)(=O)Nc2nc3ccc(C)cc3s2)cc1	TRPC4 inh -5
COC(=O)C1CCN(Cc2cn(-c3ccccc3)nc2-c2ccc3c(c2)OCO3)CC1	TRPC4 act 83
CC(=O)c1c(O)c(C)c(O)c2c1OC1=CC(=O)C(C(C)=O)C(=O)[C@@]12C (stereo partly specified)	TRPC4 inh -6, TRPC4 act 90
CCCCNc1nc(=S)[nH]c2cc(OC)c(OC)cc12	TRPC4 inh -8
CC(=O)N(c1ccc(Cl)cc1)c1c[nH]c2ccccc12	TRPC4 inh -6
COc1cc(OC)cc(C(=O)Nc2ccc(Nc3ccccc3)cc2)c1	TRPC6 inh -5
O=C(c1cc(COc2ccc(F)cc2Cl)on1)N1CCN(c2cnccn2)CC1	none
O=[N+]([O-])c1ccc(/C=N/Nc2nc(N3CCCCC3)nc(N3CCCCC3)n2)o1	TRPC4 PAM 22
NS(=O)(=O)c1ccc(CCNC(=O)COC(=O)CCSc2ccc(Cl)cc2)cc1	none
O=C(Nc1ccc(Br)cc1)c1cnc[nH]1	none
CCC(=O)Nc1cc2c3c(c1)CCN3C(=O)CC2	none
COC(=O)CCCNC(=O)c1ccc(OC2CCN(CCc3ccccc3)CC2)cc1	TRPC4 act 79
CCN(CCCNS(=O)(=O)c1cc(-c2cc(C)no2)ccc1C)Cc1ccccc1	TRPC4 act 175
Cc1ccc(-c2csc(N(CCCN3CCOCC3)C(=O)c3ccco3)n2)cc1	none
COc1cc(NC(=O)C2CC(=O)N(CCc3ccc(F)cc3)C2)cc(OC)c1OC (stereo unspecified)	none
O=C(CC1C(=O)NCCN1Cc1c(F)cccc1Cl)NCCc1ccccn1 (stereo unspecified)	none
O=S(=O)(c1ccccc1F)N1CCc2ccccc2C1	none
CCOCCCNC(=O)/C(C#N)=C/c1ccc(Cl)c([N+](=O)[O-])c1	TRPC4 PAM 18
NC(=O)c1nsc(C(=O)N(Cc2ccc(F)cc2)C(C(=O)NCC2CCCO2)c2ccc(O)cc2)c1N (stereo unspecified)	TRPC4 inh -10
Cc1oc(-c2ccc(Cl)cc2)nc1CN1CCC(C(=O)NCc2cccs2)CC1	TRPC4 inh -6
Cc1ccc(C2(C)NC(=O)N(CC(=O)NCc3ccccc3Cl)C2=O)cc1 (stereo unspecified)	none
COc1c(/C=N/Nc2nc(N3CCCCC3)nc(N3CCCCC3)n2)cccc1[N+](=O)[O-]	none
CCCN(CCC)CCCNC(=O)c1ccc2c(c1)N(CC)C(=O)c1ccccc1S2=O (stereo unspecified)	TRPC4 act 66
O=C(O)C(Cc1ccccc1)N1C(=O)/C(=C/c2ccccc2)SC1=S (stereo unspecified)	none
CC(C)C1NC(C(=O)O)Cc2c1[nH]c1ccccc21 (stereo unspecified)	TRPC4 inh -7
Cc1ccc(CN2C(=O)C(C)Nc3ncnc(N4CCN(c5ccccn5)CC4)c32)cc1 (stereo unspecified)	none
Cc1ccc2occ(/C=N/NC(=O)[C@@H](N)Cc3ccccc3)c(=O)c2c1	TRPC4 PAM 12
O=C1CCN(CCc2ccccc2)CCN1[C@H](COc1ccccc1)Cc1ccccc1	TRPC4 act 67 (no result: TRPC4 inh)
Cc1ccccc1CN1CCCC(C(=O)Nc2ccccc2Oc2cccnc2)C1 (stereo unspecified)	TRPC4 inh -7
CC(=O)NCC1CCCN(Cc2cn(-c3ccccc3)nc2-c2ccc3c(c2)OCO3)C1 (stereo unspecified)	none
COC(=O)c1cc2c(=O)c3ccccc3oc2nc1/C=C/N(C)C	TRPC4 act 69
COc1ccc(C(=O)Cn2cc[n+](C)c2)cc1	none
CN(C(=O)c1ccc(OC2CCN(CCc3ccccc3)CC2)cc1)C1CCCCC1	TRPC4 inh -6
CC(C)c1nc(SCC(=O)Nc2cccc(C(F)(F)F)c2)c2c(=O)n(C)c(=O)n(C)c2n1	TRPC4 PAM 12
CN1CCN(C2=C(NS(=O)(=O)c3cccs3)C(=O)c3ccccc3C2=O)CC1	none
CCCCN(C)C(=O)Cn1nc(Cc2ccncc2)c2ccccc2c1=O	none
O=C(NCCCN1CCCC1)c1ccc2c(c1)N(Cc1cccc(Cl)c1)C(=O)c1ccccc1S2=O (stereo unspecified)	none
Cc1ccc(-n2nc(C)cc2Nc2ncc(Cl)cc2Cl)cc1	none
COc1ccc(N2C(=O)CSC23C(=O)Nc2ccccc23)cc1 (stereo unspecified)	none
Cc1cccc2c1Sc1ccccc1CC2=O	none
COCCCN(C(=O)CCOc1ccccc1C)c1c(N)n(Cc2ccccc2)c(=O)[nH]c1=O	none
CC(=O)Nc1cccc(/C(C)=N/N2C(C)CCCC2C)c1 (stereo unspecified)	none
CC(C(=O)N1CCN(Cc2ccc3c(c2)OCO3)CC1)n1cc([N+](=O)[O-])cn1 (stereo unspecified)	none
COc1ccc(C(c2c(O)ccc3ccccc23)N2CCOCC2)c(OC)c1 (stereo unspecified)	TRPC4 inh -6
CC(Oc1ccc(F)cc1Br)c1nc2ccccc2c(=O)[nH]1 (stereo unspecified)	none
Oc1ccc(CN2CCCCC2)nc1-c1ccccc1	TRPC4 inh -6
CNC(=O)COc1ccc2oc3c(c2c1)CCCC3	TRPC4 inh -6
C/C=C/C(O)c1ccc2ccccc2c1 (stereo unspecified)	none
CN(C)/C(Cn1cncn1)=C1/N=C(c2ccccc2)OC1=O	none
COc1ccc(S(=O)(=O)N/N=C(/C)c2ccncc2)c(OC)c1	none
Cc1oc(-c2ccc(Cl)cc2)nc1CN1CCC(C(=O)NCC2CCCO2)CC1 (stereo unspecified)	none
Cc1[nH]n(-c2ccc([N+](=O)[O-])cc2)c(=O)c1/C=N/N1CCOCC1	none
CCCn1c(C2CCCN2c2nc(-c3ccc(C)cc3)cs2)nc2ccccc21 (stereo unspecified)	TRPC4 act 46
CN(C)C(CNC(=O)CCc1c[nH]c2ccccc12)c1ccccc1 (stereo unspecified)	TRPC4 act 138
